In ChEMBL document CHEMBL1938239, “Novel analgesic/anti-inflammatory agents: diarylpyrrole acetic esters endowed with nitric oxide releasing properties” (J Med Chem, 2011):
Active and inactive are the calls of the source. The calls are words filed in the database; no cut-off is given here.

Key:
J774 = test: Selectivity ratio of IC50 for COX1 in mouse J774 cells to IC50 for COX2 in mouse J774 cells; type: cell-based
Procedure, shortened: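 Ratio of J774 IC50s, COX-1 over COX-2. For COX-1, cells were pretreated with compound for 15 min, then given 15 μM arachidonic acid for 30 min at 37 °C. For COX-2, cells received E. coli LPS 10 μg/mL for 24 h with compound at 0.01–10 μM. PGE2 was measured by RIA in triplicate wells over three experiments. IC50 came from a sigmoidal fit.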

[1] = biological target: T1, Prostaglandin G/H synthase 1 (Mus musculus, UniProt P22437); test: Inhibition of COX-1-mediated PGE2 production in arachidonic acid-stimulated mouse J774 cells incubated for 15 mins prior to arachidonic acid-challenge by radioimmunoassay; type: cell-based
T1 sequence (P22437 whole entry): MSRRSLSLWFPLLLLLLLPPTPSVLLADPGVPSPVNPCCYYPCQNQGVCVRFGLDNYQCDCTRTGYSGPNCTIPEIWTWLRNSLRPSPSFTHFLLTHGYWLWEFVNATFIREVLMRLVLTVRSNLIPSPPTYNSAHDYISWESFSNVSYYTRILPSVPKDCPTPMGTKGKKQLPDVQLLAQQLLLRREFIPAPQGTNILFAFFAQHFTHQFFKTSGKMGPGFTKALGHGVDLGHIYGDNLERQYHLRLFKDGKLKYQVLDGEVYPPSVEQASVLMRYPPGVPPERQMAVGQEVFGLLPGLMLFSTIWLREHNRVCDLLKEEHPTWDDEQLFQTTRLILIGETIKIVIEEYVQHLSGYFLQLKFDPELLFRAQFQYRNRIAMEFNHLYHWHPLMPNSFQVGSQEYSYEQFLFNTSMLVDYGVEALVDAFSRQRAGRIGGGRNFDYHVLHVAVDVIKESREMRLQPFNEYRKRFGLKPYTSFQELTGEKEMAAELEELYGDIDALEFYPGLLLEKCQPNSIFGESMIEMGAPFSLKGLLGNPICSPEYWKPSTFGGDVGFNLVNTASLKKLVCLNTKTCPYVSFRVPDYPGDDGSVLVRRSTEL
Procedure, shortened: (§1)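 J774 murine macrophages grown in DMEM with 10% FBS and allowed to adhere for 2 h at 37 °C. Cells were pretreated with compound at 10 μM for 15 min, then given 15 μM arachidonic acid for 30 min at 37 °C. Where inhibition exceeded 50%, 0.01–1 μM was also tested. Supernatant PGE2 was measured by RIA as % inhibition versus control, in triplicate wells over three experiments. IC50 came from a sigmoidal variable-slope fit.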

[2] = biological target: T2, Prostaglandin G/H synthase 1 (Mus musculus) (UniProt P22437); test: Inhibition of COX-1-mediated PGE2 production in arachidonic acid-stimulated mouse J774 cells at 10 uM incubated for 15 mins prior to arachidonic acid-challenge by radioimmunoassay; type: cell-based
T2 sequence (whole entry): T1 sequence (P22437 whole entry)
Procedure, shortened: as §1, with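 “h” for “h at 37 °C. Cells were pretreated with compound at 10 μM for 15 min, then given 15 μM arachidonic acid for 30 min”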

Rattus norvegicus [3] = test: Antiinflammatory activity against carrageenan-induced paw edema in Sprague-Dawley rat assessed as paw weight at 40 mg/kg, po administered 4 hrs post challenge measured after 30 mins (reference value: 61.3+/-3.0 g); type: functional
Rattus norvegicus [4] = test: Antiinflammatory activity against carrageenan-induced paw edema in Sprague-Dawley rat assessed as paw weight at 40 mg/kg, po administered 4 hrs post challenge measured after 120 mins (reference value: 61.3+/-3.0 g); type: functional
Mus musculus [5] = test: Analgesic activity in Swiss albino mouse abdominal constriction model assessed as reduction in acetic acid-induced writhing response for 10 mins at 20 to 40 mg/kg, po administered 30 mins prior to acetic acid-challenge measured after 5 mins relative to vehicle-treated control; type: functional, organism-based; details: Abdomen
Procedure, shortened: (§2)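 Male Swiss albino mice (23−25 g); 0.6% acetic acid (10 mL/kg) injected ip. Stretching movements counted for 10 min, starting 5 min after administration. Oral doses in carboxymethylcellulose (CMC) vehicle, compared with vehicle-treated mice.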

Rattus norvegicus [6] = test: Antiinflammatory activity against carrageenan-induced paw edema in Sprague-Dawley rat assessed as paw weight at 20 mg/kg, po administered 4 hrs post challenge measured after 120 mins (reference value: 62.6+/-3.1 g); type: functional
Rattus norvegicus [7] = test: Antiinflammatory activity against carrageenan-induced paw edema in Sprague-Dawley rat assessed as paw weight at 20 mg/kg, po administered 4 hrs post challenge measured after 60 mins (reference value: 62.6+/-3.1 g); type: functional
Rattus norvegicus [8] = test: Antiinflammatory activity against carrageenan-induced paw edema in Sprague-Dawley rat assessed as paw weight at 40 mg/kg, po administered 4 hrs post challenge measured after 60 mins (reference value: 61.3+/-3.0 g); type: functional
Rattus norvegicus [9] = test: Antiinflammatory activity against carrageenan-induced paw edema in Sprague-Dawley rat assessed as paw weight at 20 mg/kg, po administered 4 hrs post challenge measured after 30 mins (reference value: 62.6+/-3.1 g); type: functional
Rattus norvegicus [10] = test: Antiinflammatory activity against carrageenan-induced paw edema in Sprague-Dawley rat assessed as paw weight at 30 mg/kg, po administered 4 hrs post challenge measured after 30 mins (reference value: 31.8+/-2.5 g); type: functional
Rattus norvegicus [11] = test: Antiinflammatory activity against carrageenan-induced edema in Sprague-Dawley rat assessed as right hind paw volume at 30 mg/kg, po administered 4 hrs post challenge measured after 60 mins; type: functional
Procedure, shortened: (§3)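 Rats received intraplantar carrageenan. Right hind paw volume was measured 4 h after the carrageenan injection and compared with saline/carrageenan-treated controls. Oral dosing in CMC vehicle; volume recorded at 60 min after treatment.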

[12] = biological target: Prostaglandin G/H synthase 1 (Homo sapiens, UniProt P23219); test: Inhibition of platelet COX1-mediated TXB2 production in LPS-induced human whole blood after 60 mins by radioimmunoassay; type: tissue-based
Chain of Prostaglandin G/H synthase 1 (Homo sapiens, UniProt P23219) (P23219 whole entry): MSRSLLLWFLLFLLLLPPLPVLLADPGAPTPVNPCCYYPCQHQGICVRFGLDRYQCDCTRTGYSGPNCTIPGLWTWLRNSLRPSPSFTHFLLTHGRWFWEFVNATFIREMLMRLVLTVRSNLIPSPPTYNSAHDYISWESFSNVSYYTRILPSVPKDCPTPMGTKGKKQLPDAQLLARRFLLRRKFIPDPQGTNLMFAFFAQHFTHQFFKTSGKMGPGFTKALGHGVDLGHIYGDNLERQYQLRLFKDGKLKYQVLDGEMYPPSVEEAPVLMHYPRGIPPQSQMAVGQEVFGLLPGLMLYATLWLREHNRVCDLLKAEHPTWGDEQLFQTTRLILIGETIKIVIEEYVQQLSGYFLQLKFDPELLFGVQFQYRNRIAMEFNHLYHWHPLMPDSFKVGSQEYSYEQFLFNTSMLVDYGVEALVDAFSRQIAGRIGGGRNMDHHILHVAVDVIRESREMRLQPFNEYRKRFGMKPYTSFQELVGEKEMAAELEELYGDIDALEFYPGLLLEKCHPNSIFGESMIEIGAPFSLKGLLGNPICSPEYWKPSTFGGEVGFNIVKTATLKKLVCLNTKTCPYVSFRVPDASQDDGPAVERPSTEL

Rattus norvegicus [13] = test: Antiinflammatory activity against carrageenan-induced paw edema in Sprague-Dawley rat assessed as paw weight at 30 mg/kg, po administered 4 hrs post challenge measured after 60 mins (reference value: 31.8+/-2.5 g); type: functional
Mus musculus [14] = test: Analgesic activity in Swiss albino mouse abdominal constriction model assessed as reduction in acetic acid-induced writhing response at 30 mg/kg, po administered 30 mins prior to acetic acid-challenge measured after 5 mins relative to vehicle-treated control; type: functional, Abdomen; parameters: scale not given: the % may be the effect or the level left; procedure, shortened: as §2
[15] = biological target: T3, Prostaglandin G/H synthase 2 (Homo sapiens, UniProt P35354); test: Inhibition of COX2-mediated PGE2 production in LPS-induced human whole blood after 60 mins by radioimmunoassay
T3 sequence (P35354 whole entry): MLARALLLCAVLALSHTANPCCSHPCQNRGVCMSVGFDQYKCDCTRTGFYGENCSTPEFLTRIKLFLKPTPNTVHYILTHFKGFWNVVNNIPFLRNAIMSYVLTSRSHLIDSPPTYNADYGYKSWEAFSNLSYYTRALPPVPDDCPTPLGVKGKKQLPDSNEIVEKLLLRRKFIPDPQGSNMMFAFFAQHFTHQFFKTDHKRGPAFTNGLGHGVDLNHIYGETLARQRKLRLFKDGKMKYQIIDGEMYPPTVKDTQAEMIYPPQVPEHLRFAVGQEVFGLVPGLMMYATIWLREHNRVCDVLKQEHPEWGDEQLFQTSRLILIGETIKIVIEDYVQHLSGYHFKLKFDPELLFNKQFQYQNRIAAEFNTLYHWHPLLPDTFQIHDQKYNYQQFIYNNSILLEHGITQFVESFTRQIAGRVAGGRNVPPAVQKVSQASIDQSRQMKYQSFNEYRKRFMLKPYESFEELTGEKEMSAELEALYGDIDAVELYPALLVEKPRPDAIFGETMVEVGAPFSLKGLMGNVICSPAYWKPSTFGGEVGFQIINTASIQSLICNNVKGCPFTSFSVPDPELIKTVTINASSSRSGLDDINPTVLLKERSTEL

Rattus norvegicus [16] = test: Antiinflammatory activity against carrageenan-induced paw edema in Sprague-Dawley rat assessed as paw weight at 30 mg/kg, po administered 4 hrs post challenge measured after 120 mins (reference value: 31.8+/-2.5 g); type: functional
Rattus norvegicus [17] = test: Analgesic activity in Sprague-Dawley rat assessed as reduction in carrageenan-induced paw hyperalgesia at 30 mg/kg, po administered 4 hrs post challenge measured after 30 mins relative to vehicle-treated control; parameters: scale not given: the % may be the effect or the level left
Rattus norvegicus [18] = test: Antiinflammatory activity against carrageenan-induced edema in Sprague-Dawley rat assessed as right hind paw volume at 40 mg/kg, po administered 4 hrs post challenge measured after 60 mins; type: functional; procedure, shortened: as §3
Rattus norvegicus [19] = test: Antiinflammatory activity against carrageenan-induced paw edema in Sprague-Dawley rat assessed as paw weight at 100 mg/kg, po administered 4 hrs post challenge measured after 30 mins (reference value: 31.9+/-3.0 g); type: functional
Aorta [20] = test: Vasorelaxation activity against KCl-induced contraction in isolated Wistar rat thoracic endothelium-denulated aortic rings in the presence of guanylate cyclase inhibitor ODQ; type: functional, tissue-based
Procedure, shortened: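 Thoracic aortic rings from male Wistar rats (250–350 g), endothelium removed by rubbing; rings relaxing ≥10% to ACh 10 μM on KCl 30 mM tone were discarded. ODQ 1 μM was incubated, then rings were contracted with KCl 30 mM and given 3-fold increasing concentrations of 1 nM–10 μM.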

Mus musculus [21] = test: Analgesic activity in Swiss albino mouse abdominal constriction model assessed as reduction in acetic acid-induced writhing response for 10 mins at 40 mg/kg, po administered 30 mins prior to acetic acid-challenge measured after 5 mins relative to vehicle-treated control; type: functional, Abdomen; parameters: scale not given: the % may be the effect or the level left; procedure, shortened: as §2
Rattus norvegicus [22] = test: Antiinflammatory activity against carrageenan-induced paw edema in Sprague-Dawley rat assessed as paw weight at 100 mg/kg, po administered 4 hrs post challenge measured after 60 mins (reference value: 31.9+/-3.0 g); type: functional
Rattus norvegicus [23] = test: Antiinflammatory activity against carrageenan-induced paw edema in Sprague-Dawley rat assessed as paw weight at 40 mg/kg, po administered 4 hrs post challenge measured after 30 mins (reference value: 29.8+/-3.1 g); type: functional
Rattus norvegicus [24] = test: Antiinflammatory activity against carrageenan-induced edema in Sprague-Dawley rat assessed as right hind paw volume at 20 mg/kg, po administered 4 hrs post challenge measured after 60 mins; type: functional; procedure, shortened: as §3
Rattus norvegicus [25] = test: Antiinflammatory activity against carrageenan-induced paw edema in Sprague-Dawley rat assessed as paw weight at 40 mg/kg, po administered 4 hrs post challenge measured after 60 mins (reference value: 29.8+/-3.1 g); type: functional
Rattus norvegicus [26] = test: Antiinflammatory activity against carrageenan-induced edema in Sprague-Dawley rat assessed as right hind paw volume at 100 mg/kg, po administered 4 hrs post challenge measured after 60 mins; type: functional; procedure, shortened: as §3
Rattus norvegicus [27] = test: Antiinflammatory activity against carrageenan-induced paw edema in Sprague-Dawley rat assessed as paw weight at 20 mg/kg, po administered 4 hrs post challenge measured after 60 mins (reference value: 32.6+/-2.7 g); type: functional
Rattus norvegicus [28] = test: Antiinflammatory activity against carrageenan-induced paw edema in Sprague-Dawley rat assessed as paw weight at 20 mg/kg, po administered 4 hrs post challenge measured after 30 mins (reference value: 32.6+/-2.7 g); type: functional
Aorta [29] = test: Vasorelaxation activity against KCl-induced contraction in isolated Wistar rat thoracic endothelium-denulated aortic rings; type: functional, tissue-based
Procedure, shortened: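 Endothelium-denuded thoracic aortic rings from male Wistar rats (250−350 g); denudation confirmed by <10% relaxation to 10 μM ACh. Rings precontracted with 30 mM KCl; compound added at 3-fold increasing concentrations, 1 nM to 10 μM. Isometric tension recorded. Emax given as % of KCl tone; pIC50 derived. Mean ± standard error of 6−10 experiments; repeated with 1 μM ODQ.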

Rattus norvegicus [30] = test: Antiinflammatory activity against carrageenan-induced paw edema in Sprague-Dawley rat assessed as paw weight at 10 mg/kg, po administered 4 hrs post challenge measured after 30 mins (reference value: 61.5+/-3.4 g); type: functional
Rattus norvegicus [31] = test: Antiinflammatory activity against carrageenan-induced paw edema in Sprague-Dawley rat assessed as paw weight at 10 mg/kg, po administered 4 hrs post challenge measured after 60 mins (reference value: 61.5+/-3.4 g); type: functional
Rattus norvegicus [32] = test: Antiinflammatory activity against carrageenan-induced paw edema in Sprague-Dawley rat assessed as paw weight at 10 mg/kg, po administered 4 hrs post challenge measured after 120 mins (reference value: 61.5+/-3.4 g); type: functional
Rattus norvegicus [33] = test: Antiinflammatory activity against carrageenan-induced edema in Sprague-Dawley rat assessed as right hind paw volume at 10 mg/kg, po administered 4 hrs post challenge measured after 60 mins; type: functional; procedure, shortened: as §3

Cc1c(CC(=O)OCCCO)cc(-c2ccc(S(C)(=O)=O)cc2)n1-c1cccc(F)c1
Ratio IC50 (J774): > 435
IC50 [1]: > 10 µM
inhibition [2]: 0%
Activity (Rattus norvegicus [3]): 43.1 g
Activity (Rattus norvegicus [4]): 44.4 g
Activity (Mus musculus [5]): inactive
Activity (Rattus norvegicus [6]): 36.4 g
Activity (Rattus norvegicus [7]): 45.8 g
Activity (Rattus norvegicus [8]): 48.8 g
Activity (Rattus norvegicus [9]): 41.2 g

Cc1c(CC(=O)OCCO)cc(-c2ccc(S(C)(=O)=O)cc2)n1-c1cccc(F)c1
Ratio IC50 (J774): > 118
Activity (Rattus norvegicus [10]): 55.7 g
IC50 [1]: > 10 µM
inhibition [2]: 33%
Activity (Rattus norvegicus [11]): 2.51 mL
IC50 [12]: 12.2 µM
Activity (Rattus norvegicus [13]): 52.3 g
Activity (Mus musculus [14]): 70%
IC50 [15]: 1.7 µM
Activity (Rattus norvegicus [16]): 39.3 g
Activity (Rattus norvegicus [17]): 80%

Cc1c(CC(=O)OCCO[N+](=O)[O-])cc(-c2ccc(S(C)(=O)=O)cc2)n1-c1cccc(F)c1
Ratio IC50 (J774): > 526
Activity (Rattus norvegicus [18]): 2.17 mL
IC50 [1]: > 10 µM
Activity (Rattus norvegicus [19]): 57.2 g
Activity (Aorta [20]): inactive
inhibition [2]: 36%
IC50 [12]: 9.6 µM
Activity (Mus musculus [21]): 70%
Activity (Rattus norvegicus [22]): 36.5 g
Activity (Rattus norvegicus [23]): 54.1 g
IC50 [15]: 3.2 µM
Activity (Rattus norvegicus [24]): 2.52 mL
Activity (Rattus norvegicus [25]): 38.7 g
Activity (Rattus norvegicus [26]): 1.88 mL
Activity (Rattus norvegicus [27]): 35.3 g
Activity (Rattus norvegicus [28]): 40.1 g
IC50 (Aorta [29]): 0.331 µM

Cc1ccc(-c2cc(C(F)(F)F)nn2-c2ccc(S(N)(=O)=O)cc2)cc1 [CELECOXIB]
Activity (Rattus norvegicus [30]): 54.3 g
Activity (Rattus norvegicus [31]): 57.1 g
Activity (Rattus norvegicus [32]): 54.9 g
Activity (Rattus norvegicus [33]): 1.36 mL
